Assay results collected from several papers.
Lines come from different studies, so protocols differ.

Structure (SMILES) | cell line | test | setting | quantity | result
CC(C)c1ccccc1[C@@H]1CCCN1C1CC2(CCN(c3ccc(C(=O)NS(=O)(=O)c4ccc(NC[C@H]5CC[C@](C)(O)CC5)c([N+](=O)[O-])c4)c(Oc4cnc5[nH]ccc5c4)c3)CC2)C1 | SU-DHL-8 | cell growth or viability, ATP luminescence | 48 h | IC50 | 4.45 µM
O=C(NO)c1ccc(CNc2nc3cccc(-c4ccc5c(c4)OCO5)n3n2)cc1 | NCI-H226 | cell growth or viability, SRB |  | GI50 | 0.58 µM
C=CC(=O)c1cccnc1Nc1cccc(C(F)(F)F)c1 | NCI-H226 | cell growth or viability, CCK-8 | 72 h | GI50 | 29.1 µM
C=CC(=O)NC1CCN(c2ncc3ncnc(Nc4ccc(Oc5ccc6c(c5)ncn6C)c(C)c4)c3n2)CC1 | ABC-1 | cell growth or viability |  | EC50 | 0.964 µM
C=CC(=O)c1cccnc1Nc1cc(C(F)(F)F)ccc1OC | NCI-H226 | cell growth or viability, CCK-8 | 72 h | GI50 | 16.2 µM
C=C(F)C(=O)N1CCN(c2nc(OC[C@@H]3CCCN3C)nc3c2CCN(c2cccc4cccc(Cl)c24)C3)C[C@@H]1CC#N | SNU1 | cell growth or viability, ATP luminescence | 3D culture | IC50 | > 1 µM
O=C(O)c1ccc2c(c1)nc(Nc1cccc(Cl)c1)c1ccncc12 | NCI-H226 | cell growth or viability, crystal violet | 48 h | IC50 | 5.8 µM
O=C(O)c1ccccc1Nc1cccc(C(F)(F)F)c1 | NCI-H226 | cell growth or viability, CCK-8 | 72 h | GI50 | > 40 µM
CN(C)C(=O)c1cc2cnc(Nc3ccc(N4CCNCC4)cn3)nc2n1C1CCCC1 | human Neutrophil | superoxide release, inhibitor |  | IC50 | 0.83 µM
